For orientation: IC50 means the concentration needed to halve the response being measured.

The values below come from ChEMBL document CHEMBL4251567 (Eur J Med Chem, 2018).

One assay addresses Histone deacetylase. In words: Inhibition of HDAC in human HeLa-S3 cell lysates preincubated for 15 mins followed by HDAC-Glo substrate addition measured after 35 mins by fluorimetric method. It counts as protein assay.
The target in assay [1] is T1, Histone deacetylase (Homo sapiens) (UniProt Q13547+O15379+Q9UBN7+Q92769+Q9UQL6+Q8WUI4+Q9BY41+Q96DB2+P56524+Q9UKV0+Q969S8). The experiment in a line: Inhibition of HDAC in human HeLa-S3 cell lysates assessed as residual activity at 2 x 10^-4 M preincubated for 15 mins followed by HDAC-Glo substrate addition measured after 35 mins by fluorimetric method relative to control. It counts as protein assay. A digest of the protocol: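 Lysate (1 μg total protein) in HDAC-Glo buffer was preincubated with inhibitor in DMSO for 15 min at room temperature. HDAC-Glo substrate/developer reagent was added and luminescence read after 35 min. Concentrations are final. Signal corrected for a no-lysate blank; % of DMSO control.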

Assay [2] has as its target T1, Histone deacetylase (Homo sapiens). In words: Inhibition of HDAC in human HeLa-S3 cell lysates assessed as residual activity at 1 x 10^-4 M preincubated for 15 mins followed by HDAC-Glo substrate addition measured after 35 mins by […] relative to control. It counts as protein assay.
Assay [3] has the same target. In words: Inhibition of HDAC in human HeLa-S3 cell lysates assessed as residual activity at 2.5 x 10^-5 M preincubated for 15 mins followed by HDAC-Glo substrate addition measured after 35 mins by […] relative to control. It counts as protein assay.
Assay [4] has the same target. The experiment in a line: Inhibition of HDAC in human HeLa-S3 cell lysates assessed as residual activity at 1.25 x 10^-5 M preincubated for 15 mins followed by HDAC-Glo substrate addition measured after 35 mins by […] relative to control. It counts as protein assay.
Assay [5] deals with T2, Histone deacetylase 8 (Homo sapiens) (UniProt Q9BY41).
T2 sequence (whole entry): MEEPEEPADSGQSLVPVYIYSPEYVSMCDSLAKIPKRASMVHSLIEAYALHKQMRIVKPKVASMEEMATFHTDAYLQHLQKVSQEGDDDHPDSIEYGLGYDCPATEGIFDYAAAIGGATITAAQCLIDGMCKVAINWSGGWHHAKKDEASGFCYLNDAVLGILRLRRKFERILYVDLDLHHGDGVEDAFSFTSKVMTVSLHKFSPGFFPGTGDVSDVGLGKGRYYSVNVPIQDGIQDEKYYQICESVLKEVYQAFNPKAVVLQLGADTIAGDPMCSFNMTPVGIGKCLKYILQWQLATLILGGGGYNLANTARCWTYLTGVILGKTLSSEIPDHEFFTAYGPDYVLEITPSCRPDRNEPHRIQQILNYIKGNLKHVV
The experiment in a line: Inhibition of human recombinant full-length C-terminal His-tagged HDAC8 expressed in baculovirus infected Sf9 insect cell assessed as remaining activity at 4 x 10^-7 M preincubated for 15 mins followed by HDAC-Glo substrate addition measured after 30 mins by fluorimetric method rel;ative to control. In a few lines:
(§1)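 Recombinant HDAC8 (75 ng) preincubated 15 min at RT with inhibitor in DMSO in HDAC-Glo buffer. HDAC-Glo reagent added and luminescence read 30 min later. Background taken from a reaction without enzyme; activity as % of DMSO control.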

Assay [6] deals with T2, Histone deacetylase 8 (Homo sapiens). The experiment in a line: Inhibition of human recombinant full-length C-terminal His-tagged HDAC8 expressed in baculovirus infected Sf9 insect cell assessed as remaining activity at 8 x 10^-7 M preincubated for 15 mins followed by HDAC-Glo substrate addition measured after 30 mins by fluorimetric method rel;ative to control. A digest of the protocol:
as §1

For assay [7], the target named is Histone deacetylase 1 (Homo sapiens) (UniProt Q13547). The experiment in a line: Inhibition of HDAC1 in human HeLa-S3 cell lysates assessed as remaining activity at 4.8 x 10^-5 M preincubated for 15 mins followed by HDAC-Glo substrate addition measured after 30 to 40 mins by […] relative to control. A digest of the protocol:
(§2)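 HDAC1 was captured from HeLa-S3 lysate (100 μg/mL) onto wells precoated with anti-HDAC1 antibody (10 μg/mL, carbonate buffer pH 9.4) and milk-blocked, 1 h at 4 °C, then washed. Inhibitor in DMSO was added in HDAC-Glo buffer for 15 min at room temperature. HDAC-Glo reagent was added and luminescence read after 30-40 min. Concentrations are final. No-antibody background subtracted; % of DMSO control.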

Assay [8] has the same target. In words: Inhibition of HDAC1 in human HeLa-S3 cell lysates assessed as remaining activity at 2.4 x 10^-5 M preincubated for 15 mins followed by HDAC-Glo substrate addition measured after 30 to 40 mins by […] relative to control. In a few lines:
as §2

Assay [9] has the same target. In words: Inhibition of HDAC1 in human HeLa-S3 cell lysates assessed as remaining activity at 1.2 x 10^-5 M preincubated for 15 mins followed by HDAC-Glo substrate addition measured after 30 to 40 mins by […] relative to control. A digest of the protocol: as §2
Assay [10] has the same target. In words: Inhibition of HDAC1 in human HeLa-S3 cell lysates assessed as remaining activity at 6 x 10^-6 M preincubated for 15 mins followed by HDAC-Glo substrate addition measured after 30 to 40 mins by […] relative to control. In a few lines: as §2
Assay [11] has the same target. In words: Inhibition of HDAC1 in human HeLa-S3 cell lysates assessed as remaining activity at 3 x 10^-6 M preincubated for 15 mins followed by HDAC-Glo substrate addition […] relative to control.
Assay [12] deals with Histone deacetylase 2 (Homo sapiens) (UniProt Q92769). The experiment in a line: Inhibition of HDAC2 in human HeLa-S3 cell lysates assessed as remaining activity at 4.8 x 10^-5 M preincubated for 15 mins followed by HDAC-Glo substrate addition measured after 30 to 40 mins by […] relative to control. In a few lines: (§3)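 Same antibody-capture format as the other class I isoforms. HeLa-S3 lysate added at 100 μg/mL for HDAC1 and HDAC2, 1 h at 4 °C, then washed. Inhibitor in DMSO preincubated 15 min at RT; HDAC-Glo reagent added and luminescence read after 30-40 min. Concentrations are final. Signal corrected against a well without antibody; activity expressed as % of DMSO control.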

Assay [13] has the same target. In words: Inhibition of HDAC2 in human HeLa-S3 cell lysates assessed as remaining activity at 2.4 x 10^-5 M preincubated for 15 mins followed by HDAC-Glo substrate addition measured after 30 to 40 mins by fluorimetric method relative to control. A digest of the protocol: as §3
For assay [14] the target is unchanged. The experiment in a line: Inhibition of HDAC2 in human HeLa-S3 cell lysates assessed as remaining activity at 1.2 x 10^-5 M preincubated for 15 mins followed by HDAC-Glo substrate addition measured after 30 to 40 mins by […] relative to control. A digest of the protocol: as §3
For assay [15] the target is unchanged. In words: Inhibition of HDAC2 in human HeLa-S3 cell lysates assessed as remaining activity at 6 x 10^-6 M preincubated for 15 mins followed by HDAC-Glo substrate addition measured after 30 to 40 mins by […] relative to control. A digest of the protocol:
as §3

Assay [16] has the same target. In words: Inhibition of HDAC2 in human HeLa-S3 cell lysates assessed as remaining activity at 3 x 10^-6 M preincubated for 15 mins followed by HDAC-Glo substrate addition measured after 30 to 40 mins by fluorimetric method relative to control. In a few lines: as §3
Assay [17] addresses Histone deacetylase 3 (Homo sapiens) (UniProt O15379). The experiment in a line: Inhibition of HDAC3 in human HeLa-S3 cell lysates assessed as remaining activity at 4.8 x 10^-5 M preincubated for 15 mins followed by HDAC-Glo substrate addition measured after 30 to 40 mins by […] relative to control. A digest of the protocol:
(§4)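 Antibody-capture (ELISA-type) assay: HDAC antibody coated in carbonate/bicarbonate buffer pH 9.4, wells blocked with 5% milk in TBST. HeLa-S3 lysate added at 1 mg/mL for HDAC3, 1 h at 4 °C, then washed. Inhibitor in DMSO preincubated 15 min at RT in HDAC-Glo buffer. HDAC-Glo reagent added, luminescence read after 30-40 min. Concentrations are final. Background = no-antibody well; activity given as % of DMSO control.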

The target is the same in assay [18]. The experiment in a line: Inhibition of HDAC3 in human HeLa-S3 cell lysates assessed as remaining activity at 2.4 x 10^-5 M preincubated for 15 mins followed by HDAC-Glo substrate addition measured after 30 to 40 mins by […] relative to control. A digest of the protocol: as §4
Assay [19] shares this target. In words: Inhibition of HDAC3 in human HeLa-S3 cell lysates assessed as remaining activity at 1.2 x 10^-5 M preincubated for 15 mins followed by HDAC-Glo substrate addition measured after 30 to 40 mins by […] relative to control. A digest of the protocol: as §4
The target is the same in assay [20]. The experiment in a line: Inhibition of HDAC3 in human HeLa-S3 cell lysates assessed as remaining activity at 6 x 10^-6 M preincubated for 15 mins followed by HDAC-Glo substrate addition measured after 30 to 40 mins by […] relative to control. A digest of the protocol:
as §4

The target is the same in assay [21]. In words: Inhibition of HDAC3 in human HeLa-S3 cell lysates assessed as remaining activity at 3 x 10^-6 M preincubated for 15 mins followed by HDAC-Glo substrate addition measured after 30 to 40 mins by fluorimetric method relative to control. A digest of the protocol:
as §4

SMILES strings stand for the structures.

Sequence of Histone deacetylase 3 (Homo sapiens) (O15379 whole entry): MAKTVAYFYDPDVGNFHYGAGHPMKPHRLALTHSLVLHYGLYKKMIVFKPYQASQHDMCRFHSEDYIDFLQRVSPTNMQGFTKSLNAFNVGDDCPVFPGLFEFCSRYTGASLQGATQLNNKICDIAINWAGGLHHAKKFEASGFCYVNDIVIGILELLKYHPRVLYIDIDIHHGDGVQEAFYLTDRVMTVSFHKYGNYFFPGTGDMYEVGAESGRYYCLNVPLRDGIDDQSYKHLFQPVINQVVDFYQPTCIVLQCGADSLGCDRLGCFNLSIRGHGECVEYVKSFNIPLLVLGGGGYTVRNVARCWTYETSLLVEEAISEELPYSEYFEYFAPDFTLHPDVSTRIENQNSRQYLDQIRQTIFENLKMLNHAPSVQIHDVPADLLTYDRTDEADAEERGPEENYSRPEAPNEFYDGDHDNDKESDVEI
Sequence of Histone deacetylase 1 (Homo sapiens) (Q13547 whole entry): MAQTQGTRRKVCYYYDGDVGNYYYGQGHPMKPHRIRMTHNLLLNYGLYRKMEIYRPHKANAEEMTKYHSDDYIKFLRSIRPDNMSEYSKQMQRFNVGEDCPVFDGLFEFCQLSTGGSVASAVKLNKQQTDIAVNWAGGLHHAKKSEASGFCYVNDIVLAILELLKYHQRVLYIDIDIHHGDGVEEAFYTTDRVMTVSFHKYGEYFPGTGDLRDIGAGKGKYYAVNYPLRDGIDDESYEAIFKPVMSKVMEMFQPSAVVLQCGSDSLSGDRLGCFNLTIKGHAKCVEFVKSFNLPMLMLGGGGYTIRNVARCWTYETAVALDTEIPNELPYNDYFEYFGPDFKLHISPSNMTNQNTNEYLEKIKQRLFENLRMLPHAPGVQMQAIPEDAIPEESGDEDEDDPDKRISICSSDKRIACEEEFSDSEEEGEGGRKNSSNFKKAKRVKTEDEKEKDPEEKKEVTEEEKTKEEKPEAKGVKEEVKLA
Sequence of Histone deacetylase 2 (Homo sapiens) (Q92769 whole entry, canonical isoform): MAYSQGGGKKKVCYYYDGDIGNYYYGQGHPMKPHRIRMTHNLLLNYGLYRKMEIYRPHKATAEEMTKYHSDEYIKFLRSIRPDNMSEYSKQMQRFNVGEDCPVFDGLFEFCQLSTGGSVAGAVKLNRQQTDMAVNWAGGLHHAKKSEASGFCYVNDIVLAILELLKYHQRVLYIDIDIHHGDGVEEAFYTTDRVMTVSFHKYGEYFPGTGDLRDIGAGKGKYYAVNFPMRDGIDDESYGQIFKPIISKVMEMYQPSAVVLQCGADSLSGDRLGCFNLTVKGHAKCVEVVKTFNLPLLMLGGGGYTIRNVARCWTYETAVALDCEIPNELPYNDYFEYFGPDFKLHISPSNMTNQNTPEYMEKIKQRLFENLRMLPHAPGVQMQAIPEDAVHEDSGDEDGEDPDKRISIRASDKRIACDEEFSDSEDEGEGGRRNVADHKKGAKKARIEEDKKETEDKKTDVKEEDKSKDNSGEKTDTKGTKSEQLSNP

In turn, `O=C(CCC(CCCC(=O)Nc1ccccc1)c1ccccc1)NO` (configuration not stated) came in with an IC50 against Histone deacetylase of 65 µM. The Activity in [1] amounted to 15%; in [2], 32%; in [3] it was 88%; in [4], 104%; in assay [5] it was 48%; in assay [6] it was 29%. The Activity in [7] turned out to be 19%; in assay [8], 34%; in assay [9], 53%; in assay [10] it was 63%; in [11] it was 74%; in assay [12], 22%. Moreover, the Activity is 33% in [13]; 53% in assay [14]; 68% in assay [15]; 72% in [16]; 30% in [17]; 53% in assay [18]. Further, the figures for the Activity in assay [19], in assay [20] and in assay [21] were 64%, 74% and 88%, respectively.
